Screens as filed in PubChem BioAssay.
This excerpt belongs to a sample that is enriched for hits.
XiGFP reactiv = reactivates the inactive X chromosome in mouse fibroblasts. XiGFP mouse fibroblasts, % GFP-positive cells imaging, 3 d; cells co-treated with 5-aza-dC sensitizer; scaled so ellipticine positive control = 100%. hit rate 0.055% among 360,000. activation, % at 7.58 µM;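 active = mean normalized replicate activation at least 10% and every replicate at or above 10%; inconclusive = only one of the two criteria met; inactive = mean below 10% and not all replicates reach 10%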
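Schedule: 3 d treatment, 15 min room-temperature fixation; system: 68-5-11 XiGFP fibroblast line; buffer or medium: DMEM plus 5-aza-dC sensitizer; control set: ellipticine 6 µM positive control; compound: one concentration, pinned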
ABCB6 inh 2 = inhibitors of human ABC transporter ABCB6; Q9NP58; K562-ABCB6 porphyrin accumulation, flow cytometry, 1 h; hits give low values; fluorescence ratio to DMSO, % at 10 µM; hit rate 0.19% among 360,000; AID 602162;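 active = fluorescence ratio to DMSO below 75%, the collection mean minus 3 SD; inconclusive = too few cells collected in the well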;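 also: signal is porphyrin accumulated inside mitochondria; lower ratio means ABCB6 inhibition with less porphyrin fluorescence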
Target sequence (Q9NP58 whole entry, looked up): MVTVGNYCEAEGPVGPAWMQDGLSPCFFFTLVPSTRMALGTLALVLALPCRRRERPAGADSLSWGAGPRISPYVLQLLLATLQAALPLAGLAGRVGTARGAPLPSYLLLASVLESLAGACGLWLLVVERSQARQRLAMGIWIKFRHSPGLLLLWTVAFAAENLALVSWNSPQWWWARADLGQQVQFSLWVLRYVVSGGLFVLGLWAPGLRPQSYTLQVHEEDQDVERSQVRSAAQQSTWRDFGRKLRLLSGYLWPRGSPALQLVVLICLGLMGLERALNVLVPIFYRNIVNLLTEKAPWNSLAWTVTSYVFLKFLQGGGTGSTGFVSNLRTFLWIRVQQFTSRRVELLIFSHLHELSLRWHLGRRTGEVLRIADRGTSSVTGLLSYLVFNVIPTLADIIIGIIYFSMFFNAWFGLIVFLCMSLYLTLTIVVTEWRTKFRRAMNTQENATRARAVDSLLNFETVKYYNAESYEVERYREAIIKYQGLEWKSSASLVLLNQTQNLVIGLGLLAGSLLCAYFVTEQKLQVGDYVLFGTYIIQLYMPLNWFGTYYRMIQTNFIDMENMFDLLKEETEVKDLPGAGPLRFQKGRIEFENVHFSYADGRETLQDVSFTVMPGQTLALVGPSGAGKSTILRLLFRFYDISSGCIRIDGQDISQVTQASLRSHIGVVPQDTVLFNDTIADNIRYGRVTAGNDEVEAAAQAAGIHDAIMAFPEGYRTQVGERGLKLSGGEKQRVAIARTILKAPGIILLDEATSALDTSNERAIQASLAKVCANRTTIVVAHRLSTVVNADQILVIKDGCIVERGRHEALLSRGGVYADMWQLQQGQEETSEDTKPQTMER
Myeloid diff 2 = myeloid differentiation induction. AID 624256. ER-HoxA9 myeloid progenitors, lysozyme-GFP differentiation, flow cytometry. calls only at 10 µM. hit rate 1% among 360,000;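 active = normalized GFP-positive differentiation at or above the plate's own cutoff, the solvent-only control mean plus 3 SD; inconclusive = no clear call, values can overlap the other calls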;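 also: cells exposed to compound for four days before flow analysis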
Numbers stand for hits; – = inactive; ? = inconclusive; · = not tested or not shown; + = active, no number.

SMILES | XiGFP reactiv | ABCB6 inh 2 | Myeloid diff 2
COCC(=O)NCCc1ccc(S(N)(=O)=O)cc1 | · | – | +
COc1cc(/C=C(\C#N)c2nc3ccccc3s2)ccc1OCC(=O)Nc1ccccc1 | · | – | +
C/C(CC(=O)Nc1ccc2c(c1)OCCO2)=N\NC(=O)COc1ccccc1C | – | – | –
CNC(=O)C[C@H]1CC[C@@H]2[C@@H](COc3ccc(NC(=O)Nc4ccc(F)cc4)cc3C(=O)N2C)O1 | – | · | ·
C[C@@H]1CN([C@@H](C)CO)C(=O)c2cccc(NC(=O)c3cnccn3)c2O[C@@H]1CN(C)Cc1ccc(C(F)(F)F)cc1 | – | · | ·
Cc1ccc(C)c(OCc2ccc(C(=O)NN)o2)c1 | – | – | +
O=C(CSc1nnc(-c2ccc(F)cc2)o1)Nc1ccc(S(=O)(=O)N2CCCC2)cc1 | · | – | –
CCN(CC)c1ccc2cc(-c3nc4ccccc4n3C)c(=O)oc2c1 | · | – | ?
COc1ccc2[nH]c(=O)c(CN(C(=O)C(C)C)c3ccccc3OC)cc2c1 | – | – | +
O=C(Nc1nc2ccccc2s1)C1CCCO1 (stereo not given) | · | – | –
CCCCCCSc1ccc([C@@H]2[C@H]3C(=O)N(C)C(=O)[C@H]3[C@]3(C(=O)OC)CCCCN23)cc1OC | – | – | +
Cn1c(=O)[nH]c(=O)c2c1nc(Br)n2CCCO | · | – | +
CCOC(=O)c1c(C)c(C(=O)NCc2ccco2)c(C)n1C | – | – | –
COCC(=O)Nc1ccc2c(c1)OC[C@@H](C)N(CC1CCCCC1)C[C@@H](C)[C@@H](OC)CN(C)C2=O | – | · | ·
O=C(Nc1ccc(F)cc1)c1nn(-c2ccccc2)c(=O)cc1Cl | – | – | ?
CO[C@H]1CN(C)C(=O)c2ccc(NC(=O)Nc3ccc(Cl)cc3)cc2OC[C@@H](C)NC[C@@H]1C | – | · | ·
CO[C@H]1CN(C)C(=O)c2ccc(NS(=O)(=O)c3cccc(F)c3)cc2OC[C@@H](C)N(C(=O)Cc2cccnc2)C[C@H]1C | – | · | ·
Cc1ccc(NC(=S)Nc2cccc3cnccc23)cc1 | – | – | –
CCN(CC)c1ccc2cc(-c3nc4ccccc4[nH]3)c(=O)oc2c1 | · | – | +
COc1ccc2c3c([nH]c2c1)[C@@H](CO)N(C(=O)c1ccccn1)CC31CN(C(=O)C2CC2)C1 | – | · | ·
COc1ccc2c3c(n(C)c2c1)[C@@H](CO)N(C(=O)Nc1ccc(F)cc1)CC31CCN(C(=O)Cc2ccncc2)CC1 | – | · | ·
C[C@@H]1CN([C@H](C)CO)S(=O)(=O)c2ccc(C#CCN(C)C)cc2O[C@@H]1CN(C)Cc1ccc(F)cc1 | – | · | ·
Cc1ccc(S(=O)(=O)N(C)C[C@H]2OCCCC[C@H](C)Oc3ccc(NC(=O)C4CCCCC4)cc3C(=O)N([C@@H](C)CO)C[C@@H]2C)cc1 | – | · | ·
O=C(NC1CCCC1)C(c1ccncc1)N(Cc1ccccc1)C(=O)Cc1cccs1 (stereo not given) | · | – | –
Cc1cc(/C=C2\SC(=S)N(C)C2=O)c(C)n1-c1ccccc1O | – | – | +
SMILES | XiGFP reactiv | ABCB6 inh 2 | Myeloid diff 2
CCN1/C(=C/C=C2/SC(=Nc3cccc4ncccc34)N(C)C2=O)Sc2ccccc21 | – | – | +
CC(=O)c1ccc(C(=O)Nc2sc3c(c2C(N)=O)CCN(Cc2ccccc2)C3)cc1 | 39 | – | +
CCOC(=O)C1(CC2CC2)CCN(C(=O)c2ocnc2C)CC1 | – | – | +
Cc1nc(SCC(=O)N2c3ccccc3NC(=O)CC2C)c2c(C)c(C)sc2n1 (stereo not given) | – | – | –
COCc1[nH]nc2c1C(c1c(F)cccc1Cl)C(C#N)=C(N)O2 (stereo not given) | · | – | –
CN1CCN(S(=O)(=O)c2cc([N+](=O)[O-])ccc2Cl)CC1 | – | – | –
O=C(N/N=C/C(Br)=C/c1ccccc1)c1cc(-c2ccco2)[nH]n1 | – | – | +
COc1cccc(C(=O)NNC(=O)Cc2ccc([N+](=O)[O-])cc2)c1 | – | – | –
CCC(=O)OCCn1c(Br)nc2c1c(=O)[nH]c(=O)n2C | · | – | –
C[C@H](CO)N1C[C@H](C)[C@@H](CN(C)Cc2ccc(-c3ccccc3)cc2)Oc2ccc(NC(=O)Cc3ccccc3)cc2C1=O | – | · | ·
